TRPC6 inh = blocks the mouse TRPC6 cation channel | B-score at 10 µM | HEK293-TRPC6, membrane potential dye, ACh-evoked depolarization; stronger effect = lower value | AID 2553 | Q61143 | 310,000 compounds, 1.1% hits;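 active means B-score under library mean minus 3 SD, initial fluorescence not abnormally high, positive integrated signal ratio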;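 further: B-score derived from integrated fluorescence ratio over the kinetic read; more negative B-score means stronger inhibition of depolarization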
TRPC6 activator = mouse TRPC6 channel activation | Q61143 | HEK293-TRPC6 membrane potential dye fluorescence; stronger effect = higher value | B-score at 10 µM | 310,000 compounds, 0.13% hits | AID 2550;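 active means B-score of the integrated fluorescence ratio above library mean plus 3 SD, and starting fluorescence ratio within library mean plus 5 SD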;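 further: higher score means more depolarization so channel activation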
Kir21 block = Kir2.1 (mouse) channel inhibition; HEK293-Kir2.1, FluxOR thallium flux fluorescence; stronger effect = lower value; AID 1672; 310,000 compounds, 0.85% hits; B-score at 10 µM; P35561;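 active means fluorescence ratio B-score at or below minus 3 SD of library scores, with starting-brightness B-score within 2 SD, cut at about -4.2 in these data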;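 further: channel flux triggered by added potassium and thallium sulfate stimulus; B-score of peak minus minimum fluorescence over baseline after thallium stimulus; more negative B-score means stronger Kir2.1 block with less thallium influx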
TRPC4 agonist = activators of mouse TRPC4 channel; AID 2237; HEK293 TRPC4beta/mu-opioid, Fluo4 calcium fluorescence; stronger effect = higher value; 310,000 compounds, 0.49% hits; B-score at 10 µM;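 active means B-score above 5 SD of library B-scores, and initial fluorescence ratio not above library mean plus 5 SD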;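 further: positive B-score marks a calcium rise read as TRPC4 activation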
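Technique: kinetic Fluo4 calcium fluorescence; Test system: TRPC4beta and mu-opioid receptor HEK293 stable cells; Measure: B-scored integrated calcium fluorescence ratio; Benchmarks: low control buffer alone, high control maximal DAMGO; Schedule: 45 min room-temperature Fluo4 loading, 110 s read.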
TRPC4 PAM = allosterically enhances the mouse TRPC4 cation channel | HEK293 TRPC4beta/mu-opioid, DAMGO EC20, Fluo-4 Ca2+ flux; stronger effect = higher value | B-score at 10 µM | 310,000 compounds, 0.42% hits | AID 2227;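 active means B-score of calcium response area above 5 SD of library B-scores, with initial fluorescence ratio within 5 SD of library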;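 further: B-score of integrated fluorescence ratio over time as area under calcium response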
TRPC4 block = TRPC4 (mouse) channel inhibition; Q9QUQ5; HEK293 TRPC4beta/mu-opioid, DAMGO-evoked Fluo4 calcium flux; stronger effect = lower value; B-score at 10 µM; 300,000 compounds, 0.39% hits;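 active means B-score over 3 SD under the library average, no early fluorescence shift, positive overall ratio signal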
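test system = HEK293 cells with stable TRPC4beta plus mu-opioid receptor expression | detection = Fluo4 Ca2+ flux fluorescence | read-out = integrated fluorescence ratio relative to baseline, converted to per-well B score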
TRPC4 spec 2 = second check of whether TRPC6 inhibitors also affect mouse TRPC4; shares compounds with TRPC6 inh; HEK293 TRPC4/MOR, membrane potential dye fluorescence; channel activated by saturating DAMGO dose; inhibition, % at 10 µM; 920 compounds, 42% hits; AID 2776;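 active means compounds whose fluorescence signal differed from control wells by over 3 SD, either direction, in both duplicate plates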
TRPC4 spec = selectivity of TRPC6 inhibitors: effect on mouse TRPC4. activity change, negative = inhibition, % at 10 µM. AID 2777. HEK293 TRPC4/mu-opioid, membrane potential fluorescence. 920 compounds, 61% hits. shares compounds with TRPC6 inh;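 active means rise or fall in signal beyond 3 SD of buffer-only wells in both replicate plates, either sign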;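 further: integrated kinetic ratio of fluorescence range over baseline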
HEK293 MPD ctr 2-1 = parental HEK293 nonspecific activity of TRPC6 inhibitors, second screen; shares compounds with TRPC6 inh; signal change vs control, % at 10 µM; parental HEK293 membrane potential dye fluorescence; maximal acetylcholine challenge after compound addition; AID 2779; 920 compounds, 31% hits;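 active means membrane potential signal moving either way by over 3 SD of the maximum-effect control, in both duplicate plates, meaning non-specific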
HEK293 MPD ctr-1 = counter-screen for TRPC6 inhibitors: effect in parental HEK293 cells | shares compounds with TRPC6 inh | membrane potential signal change, % at 10 µM | 920 compounds, 60% hits | parental HEK293 membrane potential dye fluorescence;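 active means membrane potential signal shifting up or down by more than 3 SD of buffer-only wells, on both duplicate plates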
HEK293 MPD ctr-2 = checks TRPC6 modulator effects in parental HEK293 cells; shares compounds with TRPC6 inh; 2,400 compounds, 51% hits; membrane potential signal change, % at 10 µM; AID 488924; membrane potential dye fluorescence;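 active means membrane potential signal moves up or down beyond 5 SD from buffer-only wells, on both duplicate plates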
HEK293 MPD ctr 2-2 = parental HEK293 nonspecific activity of TRPC6 modulators, second screen; AID 488926; 2,400 compounds, 14% hits; inhibition, % at 10 µM; membrane potential dye fluorescence; after compound, maximal acetylcholine stimulation; shares compounds with TRPC6 inh;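 active means membrane potential signal drops by more than 5 SD from the mean control signal, in both duplicate plates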;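 further: plate controls were acetylcholine ECmax control wells for no effect and buffer only wells for full effect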
TRPC4/MOR mod = tests whether TRPC6 modulators also affect mouse TRPC4; shares compounds with TRPC6 inh; HEK293 TRPC4/mu-opioid, membrane potential fluorescence; percent change from control (negative = decrease, positive = increase), % at 10 µM; 2,400 compounds, 69% hits; AID 488927;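 active means membrane potential signal moved up or down beyond 5 SD of buffer control wells, in both duplicate plates, actives on both sides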;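 further: plate controls were assay buffer wells for no effect and DAMGO maximal-effect wells for full effect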
TRPC4 ctr inh 2 = second selectivity test of TRPC6 modulators against mouse TRPC4; AID 488928; HEK293 TRPC4/mu-opioid, membrane potential dye fluorescence; stimulated with maximal-effect DAMGO; 2,400 compounds, 55% hits; shares compounds with TRPC6 inh; inhibition, % at 10 µM;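 active means drop in membrane potential signal beyond 5 SD of the control wells in both duplicate plates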;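 further: TRPC4 counter screen for TRPC6 hits run under conditions tuned for TRPC6 not TRPC4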
TRPC6 inh conf = confirmation of mouse TRPC6 inhibitors. shares compounds with TRPC6 inh. HEK293-TRPC6, membrane potential dye, ACh-evoked depolarization. inhibition, % at 10 µM. 3,300 compounds, 43% hits;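 active means fluorescence ratio falls more than 5 SD below the full-stimulation control mean, in both duplicate runs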;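 further: integrated fluorescence ratio of peak minus minimum over baseline after agonist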
TRPC6 act conf = confirmation of mouse TRPC6 activators; AID 488961; activation, % at 10 µM; HEK293-TRPC6 membrane potential dye fluorescence, FDSS; 2,800 compounds, 11% hits; shares compounds with TRPC6 inh;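 active means ratio signal rise beyond 5 SD above unstimulated control wells' mean, seen in both duplicate runs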;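 further: plate controls were buffer EC0 wells for no effect and acetylcholine ECmax response for full effect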
Active calls of the source: *; i = inactive; x = not tested or not shown. This is a sample that favours compounds with a hit; in the whole collection about 3% have one here.

SMILES | TRPC6 inh | TRPC6 activator | Kir21 block | TRPC4 agonist | TRPC4 PAM | TRPC4 block | HEK293 MPD ctr-2 | HEK293 MPD ctr 2-2 | TRPC4/MOR mod | TRPC4 ctr inh 2 | TRPC6 inh conf | TRPC6 act conf | others
O=C(O)c1ccccc1C(=O)NCc1cccnc1 | i | i | 1.5 | i | i | i | x | x | x | x | x | x
Cc1ccc(-c2c(C)sc3ncn(CC(=O)N4CCOCC4)c(=O)c23)cc1C | i | i | -0.21 | i | i | i | x | x | x | x | x | x
COc1ccccc1NC(=O)COc1ccc(Br)cc1CNC1CCCC1 | -7.6* | i | -1.8 | i | i | i | x | x | x | x | i | i | TRPC4 spec 2=54%*;TRPC4 spec=14%*;HEK293 MPD ctr 2-1=238%*;HEK293 MPD ctr-1=9.8%*
COc1ccc(-n2nc3c(c2NC(=O)CCl)CSC3)cc1 | i | i | -0.88 | i | i | i | x | x | x | x | x | x
COc1cccc(CNc2ccc([N+](=O)[O-])cc2C)c1 | i | i | -0.98 | i | i | i | x | x | x | x | x | x
Cc1nn2c(NCCCN(C)C)c3c(nc2c1-c1ccccc1)CCCC3 | -6.8* | i | -0.03 | i | i | i | x | x | x | x | 63%* | i | TRPC4 spec 2=72%*;TRPC4 spec=-19%*;HEK293 MPD ctr 2-1=i;HEK293 MPD ctr-1=-296%*
COc1cccc(-c2nc(C(=O)NCCCN3CCOCC3)cc3c2[nH]c2ccccc23)c1 | -7.3* | i | -0.28 | i | i | i | x | x | x | x | i | i | TRPC4 spec 2=i;TRPC4 spec=-10%*;HEK293 MPD ctr 2-1=i;HEK293 MPD ctr-1=-158%*
CN(c1ccccc1)S(=O)(=O)c1ccc(NC(=O)c2ccccc2)cc1 | i | i | -0.78 | i | i | i | x | x | x | x | x | x
CCCCCCCCNC(=S)NCCN1CCCCC1 | i | i | -1.4 | i | i | i | x | x | x | x | x | x
Cc1ccn2c(=O)c(C(=O)NCCCN3CCCCC3C)c(O)nc2c1 (stereo not drawn) | -5.3* | i | -0.97 | i | i | i | -274%* | 70%* | -44%* | 56%* | 76%* | i
NC1C2CN(c3nc4c(cc3F)c(=O)c(C(=O)O)cn4-c3ccc(F)cc3F)CC12 (stereo not drawn) | -5.6* | i | -0.67 | i | i | i | -274%* | i | -46%* | i | i | i
C/C(N)=C(/C#N)C(=O)COC(=O)c1ccccc1Cc1ccccc1 | -8.3* | i | -0.7 | i | i | i | x | x | x | x | i | i | TRPC4 spec 2=i;TRPC4 spec=-11%*;HEK293 MPD ctr 2-1=i;HEK293 MPD ctr-1=i
CCOC(=O)c1cccc(NC(=O)CC2Oc3ccccc3NC2=O)c1 (stereo not drawn) | -6* | i | -2.3 | i | i | i | i | i | i | i | i | i
Cc1ccc(C)c2c(N)c3c(nc12)CCCCC3 (tested in a mixture with another compound) | -5.8* | i | -0.26 | i | i | -7* | -118%* | i | -22%* | i | i | i
O=C(N/N=C/c1ccc(Br)cc1)c1ccc(Br)o1 | i | i | 0.87 | i | i | i | x | x | x | x | x | x
CC(C)C(=O)NNC(=O)CSc1nnnn1C(C)C | i | i | 0.99 | i | i | i | x | x | x | x | x | x
N#CCOC(=O)[C@H](Cc1ccccc1)N1C(=O)c2ccccc2C1=O | -7.1* | i | -0.64 | i | i | i | x | x | x | x | i | i | TRPC4 spec 2=i;TRPC4 spec=-0.7%*;HEK293 MPD ctr 2-1=i;HEK293 MPD ctr-1=i
CCCn1c(N)c(CC)c(=O)[nH]c1=O | i | i | -1.2 | i | i | i | x | x | x | x | x | x
CCCCn1c(N)c(N(CCOC)C(=O)CN(C)S(=O)(=O)c2ccc(F)cc2)c(=O)[nH]c1=O | i | i | -1.7 | i | i | i | x | x | x | x | x | x
O=C(NCCc1ccccc1)C(=O)NCC1OCCCN1S(=O)(=O)c1cccs1 (stereo not drawn) | i | i | -0.68 | i | i | i | x | x | x | x | x | x
Cc1cccc(CNc2ncc(-c3cccc([N+](=O)[O-])c3)n2C)c1 | -5.9* | i | -0.9 | i | i | i | -74%* | i | -26%* | 57%* | i | i
CCN(CC)CCCNc1oc(-c2ccc(OC)c(OC)c2)nc1C#N | -6.4* | i | -1.9 | i | i | i | i | i | i | i | 46%* | i
N#Cc1cc2c(=O)n3ccccc3nc2n(Cc2cccnc2)c1=O | i | i | 0.55 | i | i | i | x | x | x | x | x | x
CCOC(=O)c1c(CN2CCN(C)CC2)n(C)c2cc(Br)c(OC)cc12 | -5.5* | i | -2.1 | i | i | i | -113%* | i | -22%* | 72%* | 44%* | i
CC(=O)N1CCN(CC(=O)NC(=O)Nc2ccc3c(c2)OCCO3)CC1 | i | i | 1.7 | i | i | i | x | x | x | x | x | x
COC(CNC(=O)c1ccc2c(c1)ncn2-c1cccc(F)c1)OC | i | i | 0.36 | i | i | i | x | x | x | x | x | x

Screening results as filed in PubChem BioAssay.
